Assay [1] can be described thus: Antitumor activity to reduce proliferation of human T-lymphocyte CEM/0 cells by 50%. In kind it is functional, cell-based. The essentials: (§1)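 CEM or Molt4/C8 cells were seeded into 96-well wells with test compound and grown for 72 h at 37 °C in a humidified, CO2-controlled atmosphere. Cells were then counted with a Coulter counter. IC50 is the compound concentration that reduced the number of living cells by 50%.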

The nature of assay [2]: Antitumor activity to reduce proliferation of human T-lymphocyte Molt4/C8 cells by 50%. In kind it is functional, cell-based. Conditions: molt-4. In short, it runs like this:
as §1

In assay [3] the test system is L1210. Description: Antitumor activity to reduce proliferation of murine leukemia L1210/0 cells by 50%. The format is functional, cell-based, Mus musculus. The essentials: (§2)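 L1210 murine leukemia cells were incubated in 96-well microtiter wells with test compound for 48 h at 37 °C under humidified, CO2-controlled conditions. Cell numbers were then counted with a Coulter counter. IC50 was taken as the concentration giving a 50% reduction in living cell count.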

Assay [4] can be described thus: Concentration required to reduce proliferation of human T-lymphocyte CEM/0 cells by 50%. In kind it is functional, cell-based. The essentials:
as §1

Assay [5] in a line: Concentration required to reduce proliferation of human T-lymphocyte Molt4/C8 cells by 50%. Conditions: molt-4. The format is functional, cell-based. In short, it runs like this: as §1
The subject of assay [6] is L1210. Description: Concentration required to reduce proliferation of murine leukemia L1210/0 cells by 50%. The format is functional, cell-based, Mus musculus. In short, it runs like this: as §2

Converted amounts (≈) assume the structure as drawn.

As a reminder, the IC50 is the point on the concentration scale where inhibition reaches its midpoint. A low value points to inhibition by little substance.

Turning to `O=c1[nH]c(=O)n(C2CCCC2CO)cc1I` (stereo in doubt; 4a), the concentration for half-maximal inhibition (IC50) came out at 57.4 µg/mL (≈ 171 µM) in assay [1], 77.4 µg/mL (≈ 230 µM) in assay [2] and 52.3 µg/mL (≈ 156 µM) with L1210 [3].

For the molecule `O=c1[nH]c(=O)n(C2CCCC2CO)cc1I` (trans isomer), the IC50 (in assay [1]; in assay [2]; in the assay on L1210 [3]) was above 200 µg/mL in each case.

For `OCC1CCCC1Cn1cnc2c(Cl)ncnc21` (trans isomer), the concentration for half-maximal inhibition (IC50) in assay [1] was 15 µg/mL (≈ 56.2 µM); in assay [2], 22.3 µg/mL (≈ 83.6 µM); in the assay with L1210 [3], 48.7 µg/mL (≈ 183 µM).

For `O=c1ccn(CC2CCCC2CO)c(=O)[nH]1` (configuration not stated), the half-maximal inhibitory concentration (IC50) (in assay [1]; in assay [2]; in the assay on L1210 [3]) was above 200 µg/mL throughout.

On to `Nc1ncnc2c1ncn2CC1CCCC1CO` (trans isomer), for which the half-maximal inhibitory concentration (IC50) (in assay [1]; in assay [2]; with L1210 [3]) was above 200 µg/mL each time.

For `Nc1ncnc2c1ncn2CC1CCCC1CO` (stereo in doubt; 7c), the concentration for half-maximal inhibition (IC50) in assay [1] came out at 108 µg/mL (≈ 437 µM); in assay [2], 100 µg/mL (≈ 404 µM); in the assay with L1210 [3] it was 102 µg/mL (≈ 412 µM).

Take `Nc1ncnc2c1ncn2C1CCCC1CO` (cis isomer): the IC50 (in assay [1]; in the assay with L1210 [3]) was above 200 µg/mL each time.

Consider `OCC1CCCC1n1cnc2c(Cl)ncnc21` (cis isomer), for which the IC50 in assay [1] came out at 61 µg/mL (≈ 241 µM); in assay [2], 49.9 µg/mL (≈ 197 µM); with L1210 [3], 62.8 µg/mL (≈ 249 µM).

With `O=c1[nH]c(=O)n(CC2CCCC2CO)cc1I` (trans isomer), the figures for the IC50 (in assay [1]; in assay [2]; in the assay on L1210 [3]) were 131 µg/mL (≈ 374 µM), 158 µg/mL (≈ 451 µM) and 65.8 µg/mL (≈ 188 µM), respectively.

As to `OCC1CCCC1Cn1cnc2c(O)ncnc21` (cis isomer), the IC50 (in assay [4]; in assay [5]; with L1210 [6]) was above 200 µg/mL in each case.

Turning to `OCC1CCCC1n1cnc2c(Cl)ncnc21` (trans isomer), the IC50 in assay [1] turned out to be 19 µg/mL (≈ 75.2 µM); in assay [2] it was 39.2 µg/mL (≈ 155 µM); in the assay with L1210 [3], 56.1 µg/mL (≈ 222 µM).

Regarding `O=c1[nH]c(=O)n(CC2CCCC2CO)cc1I` (cis isomer), the IC50 in assay [1] stood at 117 µg/mL (≈ 334 µM); in assay [2], 108 µg/mL (≈ 308 µM); in the assay on L1210 [3] it was 71.1 µg/mL (≈ 203 µM).

For the molecule `O=c1ccn(C2CCCC2CO)c(=O)[nH]1` (trans isomer), the IC50 (in assay [1]; in assay [2]; with L1210 [3]) was above 200 µg/mL throughout.

Take `Nc1ncnc2c1ncn2C1CCCC1CO` (trans isomer): the IC50 was 180 µg/mL (≈ 772 µM) in assay [1], above 200 µg/mL in assay [2] and 179 µg/mL (≈ 767 µM) in the assay on L1210 [3].

In the case of `OCC1CCCC1Cn1cnc2c(Cl)ncnc21` (cis isomer), the IC50 in assay [1] is 16 µg/mL (≈ 60 µM); in assay [2], 6.54 µg/mL (≈ 24.5 µM); with L1210 [3] it was 14 µg/mL (≈ 52.5 µM).

Consider `OCC1CCCC1n1cnc2c(O)ncnc21` (trans isomer), for which the IC50 (in assay [4]; in assay [5]; in the assay with L1210 [6]) was above 200 µg/mL in each case.

For the origin of these results see ChEMBL document CHEMBL1133181, “A novel approach for the virtual screening and rational design of anticancer compounds” (J Med Chem, 2000).
